Data: ChEMBL document CHEMBL2417398, “Synthesis, antileishmanial activity and structure-activity relationship of 1-N-X-phenyl-3-N'-Y-phenyl-benzamidines” (Eur J Med Chem, 2013)

Experiments:
[1] = system: Leishmania amazonensis; experiment: Antileishmanial activity against Leishmania amazonensis MHOM/BR/77/LTB0016 promastigotes after 24 hrs by cell counting; format: functional, organism-based
Method in brief: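 L. amazonensis MHOM/BR/77/LTB0016 promastigotes grown at 25 °C in LIT medium with 10% (v/v) heat-inactivated FCS, harvested in late log phase and set to 4 x 10^6 /mL. Drugs in DMSO (up to 1.6% v/v) at 160 to 5 μg/mL for 24 h. Surviving parasites counted in a Neubauer chamber. Inhibition taken against DMSO and untreated controls. IC50 from linear regression of % inhibition versus log concentration.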

[2] = Cytotoxicity against macrophages (unknown origin) at 320 ug/ml; format: cell-based; conditions: macrophage
[3] = system: Leishmania chagasi; experiment: Antileishmanial activity against Leishmania chagasi promastigotes after 24 hrs by cell counting; format: functional, organism-based
Method in brief: (§1)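 Promastigotes given drugs in DMSO (at most 1.6% v/v) over 160 to 5 μg/mL for 24 h. Remaining parasites counted in a Neubauer chamber and % inhibition set against DMSO-only and parasite-only controls. IC50 derived by linear regression of % inhibition against log drug concentration.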

[4] = system: Leishmania braziliensis; experiment: Antileishmanial activity against Leishmania braziliensis promastigotes after 24 hrs by cell counting; format: functional, organism-based; method in brief: as §1
[5] = Leishmania amazonensis, MHOM/BR/77/LTB0016, 24 h

| SMILES | logIC50 [1, 5] | also measured |
| --- | --- | --- |
| COc1ccc(/C(=N/c2ccccc2)Nc2cccc(C)c2)cc1 | 2.42 |  |
| COc1ccc(/C(=N/c2ccccc2)Nc2ccc(C)cc2)cc1 | 2.42 |  |
| COc1ccc(/C(=N/c2ccccc2)Nc2cccc(O)c2)cc1 | 2.65 |  |
| COc1ccc(/C(=N/c2ccccc2)Nc2cccc([N+](=O)[O-])c2)cc1 | 2.59 |  |
| COc1ccc(/N=C(\Nc2ccc(OC)cc2)c2ccccc2)cc1 [listing 1 of 2 here] |  | Activity [2]: 100%; logIC50 [3]: 2.25; logIC50 [4]: 2.25; logIC50 [1]: 2.24 |
| COc1ccc(/C(=N/c2ccccc2)Nc2ccc(Br)cc2)cc1 | 1.34 |  |
| N=C(N)c1ccc(OCCCCCOc2ccc(C(=N)N)cc2)cc1 [PENTAMIDINE] | 1.05 | Activity [2]: 100%; logIC50 ([3]; Leishmania chagasi, 24 h): 1.76; logIC50 ([4]; Leishmania braziliensis, 24 h): 1.36 |
| COc1ccc(/C(=N/c2ccccc2)Nc2ccccc2)cc1 [listing 1 of 2 here] |  | Activity [2]: Non-toxic; logIC50 [3]: 1.91; logIC50 [4]: 1.9; logIC50 [1]: 1.85 |
| COc1ccc(/C(=N/c2ccccc2)Nc2ccc(O)cc2)cc1 | 2.51 |  |
| COc1ccc(/C(=N/c2ccccc2)Nc2ccc(S(N)(=O)=O)cc2)cc1 | 1.79 |  |
| COc1ccc(/N=C(\Nc2ccccc2)c2ccc3c(c2)OCO3)cc1 | 1.6 |  |
| COc1ccc(/C(=N/c2ccccc2)Nc2cccc(F)c2)cc1 | 1.62 |  |
| COc1ccc(/C(=N/c2ccccc2)Nc2ccccc2)cc1 [listing 2 of 2 here] | 1.9 | logIC50 ([3]; Leishmania chagasi, 24 h): 2.76; logIC50 ([4]; Leishmania braziliensis, 24 h): 2.05 |
| COc1cccc(/C(=N/c2ccccc2)Nc2ccccc2)c1 | 2.56 |  |
| COc1ccc(/N=C(\Nc2ccccc2)c2ccccc2)cc1 | 2.8 |  |
| COc1ccc(/N=C(\Nc2ccccc2)c2cccc(OC)c2)cc1 | 2.57 |  |
| COc1ccc(/N=C(\Nc2ccccc2)c2ccc(OC)cc2)cc1 [listing 1 of 2 here] | 1.82 | logIC50 ([3]; Leishmania chagasi, 24 h): 2.04; logIC50 ([4]; Leishmania braziliensis, 24 h): 1.42 |
| COc1ccc(/N=C(\Nc2ccc(OC)cc2)c2ccccc2)cc1 [listing 2 of 2 here] | 1.62 | logIC50 ([3]; Leishmania chagasi, 24 h): > 3; logIC50 ([4]; Leishmania braziliensis, 24 h): 2.13 |
| COc1ccc(/N=C(\Nc2ccccc2)c2ccc(OC)cc2)cc1 [listing 2 of 2 here] |  | Activity [2]: 15%; logIC50 [3]: 1.95; logIC50 [4]: 1.52; logIC50 [1]: 2.8 |
| COc1ccc(/C(=N/c2ccccc2)Nc2cccc(OC)c2)cc1 | 1.68 |  |
| COc1ccc(/C(=N/c2ccccc2)Nc2ccc(F)cc2)cc1 | 1.43 |  |
| COc1ccc(/C(=N/c2ccccc2)Nc2ccc(Cl)c([N+](=O)[O-])c2)cc1 | 1.1 |  |
| COc1ccc(/C(=N/c2ccccc2)Nc2ccc([N+](=O)[O-])cc2)cc1 | 1.22 |  |
| COc1ccc(/C(=N/c2ccccc2)Nc2cccc(Cl)c2)cc1 | 1.11 |  |
| COc1ccc(/C(=N/c2ccccc2)Nc2ccc(Cl)cc2)cc1 | 1.9 |  |
| COc1ccc(/N=C(\Nc2ccc(OC)cc2)c2ccc(OC)cc2)cc1 | > 3 |  |
